Compound activity (PubChem BioAssay)
This is a sample that favours compounds with a hit; in the whole collection about 2.3% have one here.
TAAR1 ag: human TAAR1 agonism; CHO RD-HGA16 TAAR1, Fluo-8 calcium fluorescence; vehicle wells 0%, saturating PEA agonist 100%; activation, % at 3 µM; 360,000 compounds, 0.99% hits; AID 624467;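 active = activation above the mean activation of all test compounds in the run plus 3 SD, cut at about 38% in these data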
Target sequence (Q96RJ0 whole entry, looked up): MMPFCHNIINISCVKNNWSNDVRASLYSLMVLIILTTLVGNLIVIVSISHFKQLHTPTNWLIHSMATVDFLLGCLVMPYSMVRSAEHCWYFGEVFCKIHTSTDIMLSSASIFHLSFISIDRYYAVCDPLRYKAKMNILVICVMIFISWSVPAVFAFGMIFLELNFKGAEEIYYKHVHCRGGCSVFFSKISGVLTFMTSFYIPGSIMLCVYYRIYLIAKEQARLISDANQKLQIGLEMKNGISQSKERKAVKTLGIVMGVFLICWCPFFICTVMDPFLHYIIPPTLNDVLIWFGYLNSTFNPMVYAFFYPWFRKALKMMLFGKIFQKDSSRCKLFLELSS
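Repeats: no replicates (n 1) | Material: CHO-derived RD-HGA16 cells with stable Gα16 and human TAAR1 | Technique: Kinetic Fluo-8 calcium fluorescence | Schedule: 17-24 h seeding, 75 min 37 °C dye, 30 min RT | Evaluation: % activation from peak over basal fluorescence ratio, DMSO-to-PEA scaled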
TAAR1 antag: antagonists of human TAAR1 | Q96RJ0 | CHO RD-HGA16 TAAR1, Fluo-8 calcium fluorescence, antagonist | 360,000 compounds, 1.5% hits | inhibition, % at 3 µM;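 active = inhibition above a per-plate cutoff, the mean inhibition of test compounds on that plate plus 3 SD, cut at about 49% in these data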;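 also: 0% = DMSO plus EC80 beta-PEA response and 100% = DMSO alone without agonist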
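System: RD-HGA16 CHO cells with stable hTAAR1 and Gα16 | Probe or stimulus: EC80 β-phenethylamine stimulus | Dosing: 3 µM, single point | Times: Dye loading 75 min at 37 °C, then 30 min room temperature | Measured by: Fluo-8 calcium-sensitive fluorescence | Read-out basis: % inhibition of agonist calcium response | Replicates: n of 1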
OXTR potentiator: potentiates the human oxytocin receptor response. P30559. CHO-OTR cells, Fluo-8 calcium fluorescence, potentiator mode; 0% = oxytocin EC15, 100% = EC100. activation, % at 3 µM. 320,000 compounds, 0.061% hits;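 active = activation above that plate's cutoff, the mean activation of tested compounds plus 3 SD, cut at about 6.6% in these data, passing the limit was not always enough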;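 also: 100% uses oxytocin at 75 nM as the full agonist control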
Target sequence (P30559 whole entry, looked up): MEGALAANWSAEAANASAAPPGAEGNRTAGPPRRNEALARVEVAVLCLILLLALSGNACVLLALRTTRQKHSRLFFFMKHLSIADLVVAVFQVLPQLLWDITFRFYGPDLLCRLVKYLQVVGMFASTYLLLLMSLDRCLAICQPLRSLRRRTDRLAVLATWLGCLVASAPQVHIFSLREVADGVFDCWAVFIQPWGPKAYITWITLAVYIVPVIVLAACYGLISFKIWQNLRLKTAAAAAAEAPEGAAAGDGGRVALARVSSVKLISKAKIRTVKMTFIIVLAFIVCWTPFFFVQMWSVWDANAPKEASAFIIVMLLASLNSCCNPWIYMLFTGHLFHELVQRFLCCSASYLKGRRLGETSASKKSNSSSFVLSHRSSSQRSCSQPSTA
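Measured by – Fluo-8 calcium dye fluorescence · Test system – human OTR in CHO cells · Dosing – one concentration, 3.0 µM compound · Controls – EC15 oxytocin alone as 0%, 75 nM oxytocin as 100% · Evaluation – normalized max/min fluorescence ratio, % activation · Timing – 6 min pre-incubation, 100 s read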
V1aR counter: activates human V1a receptor in oxytocin agonist counter-screen; P37288; CHO-V1R cells, Fluo-8 calcium fluorescence, agonist mode; 0% DMSO, 100% 3 nM vasopressin; activation, % at 3 µM; 320,000 compounds, 0.25% hits; AID 2797;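 active = activation above the mean activation of all tested compounds plus 3 SD, per screening run, cut at about 20% in these data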;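 also: signal is peak over basal fluorescence ratio across a 100 second FLIPR read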
OXTR ag: activates the human oxytocin receptor; P30559; 320,000 compounds, 0.32% hits; CHO-OTR cells, Fluo-8 calcium fluorescence; normalized: DMSO 0%, oxytocin 100%; activation, % at 3 µM; AID 2435;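 active = activation above the mean of all tested compounds plus 3 SD, cutoff set per screening run, cut at about 20% in these data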;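 also: peak over basal fluorescence ratio from a 100 s FLIPR kinetic read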
TAAR1 ag confirm: human TAAR1 agonism, confirmed; shares compounds with TAAR1 ag; CHO RD-HGA16 TAAR1, Fluo-8 calcium fluorescence; scaled: DMSO 0%, maximal phenethylamine 100%; activation, % at 3 µM; 2,400 compounds, 82% hits;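 active = activation above a cutoff set at the run's mean compound activation plus 3 SD, cut at about 39% in these data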
Ga16 ag counter: counter-screen for TAAR1 agonists: nonselective agonists in parental cells. 2,400 compounds, 50% hits. CHO-Ga16 parental, Fluo-8 calcium fluorescence; normalized to maximal ATP response, DMSO zero. AID 651787. activation, % at 3 µM. shares compounds with TAAR1 ag;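 active = activation above the run cutoff, the mean activation over all tested wells plus 3 SD, cut at about 12% in these data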;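 also: 0% = DMSO wells and 100% = maximal ATP response on the peak over basal ratio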
TAAR1 desens: counter-screen for human TAAR1 agonists: agonists that desensitize TAAR1; inhibition, % at 3 µM; shares compounds with TAAR1 ag; 2,400 compounds, 46% hits; CHO RD-HGA16 hTAAR1, Fluo-8 calcium, beta-PEA response inhibition;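 active = inhibition above the run cutoff, the mean inhibition of all test compounds plus 3 SD, cut at about 49% in these data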;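 also: beta-PEA stimulus applied at its EC80; loss of beta-PEA calcium signal after compound pretreatment read as receptor desensitization; 0% = DMSO with beta-PEA at EC80 and 100% = DMSO alone without agonist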
Ga16 nonsel ant: nonselective Ga16 antagonist in TAAR1 agonist counter-screen | shares compounds with TAAR1 ag | 2,400 compounds, 39% hits | CHO-Ga16 ATP-induced calcium, Fluo-8 fluorescence | inhibition, % at 3 µM;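 active = inhibition above the plate's mean compound inhibition plus 3 SD, computed per plate, cut at about 22% in these data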;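 also: 0% = EC80 ATP with DMSO and 100% = DMSO wells without ATP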
Numbers without * were called inactive; nt = not tested or not shown.

SMILES	TAAR1 ag	TAAR1 antag	OXTR potentiator	V1aR counter	OXTR ag	TAAR1 ag confirm	Ga16 ag counter	TAAR1 desens	Ga16 nonsel ant
CC(=O)c1cnn(-c2nc3c(C)cccc3s2)c1C	4	-39	-2	0	-2	nt	nt	nt	nt
C/C(=N\NC(=O)c1ccccc1)c1ccccc1F	10	8	-4	1	0	nt	nt	nt	nt
COc1ccc(C(=O)CC(SCC(NC(C)=O)C(=O)O)c2ccc(Cl)cc2)cc1OC (stereo not given)	-1	-20	-13	-1	-2	nt	nt	nt	nt
Cc1cc(N2CCN(C)CC2)nc2ccc(NC(=S)N3CCN(c4cccc(Cl)c4)CC3)cc12	7	4	0	1	1	nt	nt	nt	nt
CCn1c(=O)c(C(=O)Nc2ccccc2)c(O)c2ccccc21	3	-8	-6	2	-1	nt	nt	nt	nt
Nc1[nH]c(C(=O)c2ccccc2)c(-c2cc(F)ccc2Br)c1C(=O)NCCc1c[nH]c2ccccc12	2	1	nt	nt	nt	nt	nt	nt	nt
Cc1ccc2c(c1)N(CC(=O)NCC(C)c1ccccc1)C(=O)c1cccnc1O2 (stereo not given)	56*	47	-6	-1	-2	74*	3	50*	10
CC1(C)CC(=O)C(C(=O)/C=C/NCCc2ccccc2)C(=O)C1	87*	92*	2	0	-1	109*	3	93*	0
COc1cc2c(c(OC)c1OC)C1(CCCCC1)CC2NS(=O)(=O)C(C)C (stereo not given)	92*	49*	nt	nt	nt	15	3	2	6
N#C/C(=C/C=C/c1ccccc1)C(=O)Nc1ccccc1	74*	34	-4	1	-2	23	25*	11	26*
Fc1ccccc1C1CCN(Cc2nc(CC3CC3)no2)C1 (stereo not given)	48*	-8	-2	-1	-1	62*	3	-3	2
O=C(C1=C(O)C(=O)N(CCc2ccccc2)C1c1ccncc1)c1cc2ccccc2o1 (stereo not given)	44*	2	-14	1	1	54*	1	1	4
O=C(OCCOc1ccc(Cl)cc1)c1cc(S(=O)(=O)N2CCCCC2)ccc1N1CCOCC1	0	32	nt	nt	nt	nt	nt	nt	nt
CN1CCNC(=O)C1CC(=O)NCCc1ccccc1F (stereo not given)	74*	30	-3	1	0	89*	2	59*	6
S=c1nc(-c2ccccc2Cl)[nH][nH]1	0	-8	-5	1	0	nt	nt	nt	nt
Cc1noc(C)c1NC(=O)Nc1ccc2c(c1)C(=O)N([C@H](C)CO)C[C@H](C)[C@H](CN(C)C(=O)NC1CCCCC1)OCCCC[C@@H](C)O2	1	-16	nt	nt	nt	nt	nt	nt	nt
Cc1ccc(-c2c(C(=O)N/N=C/c3ccoc3)nnn2-c2nonc2N)cc1	73*	20	-5	10	6	87*	59*	14	6
O=C(NCCc1ccccc1)c1ccccc1Cl	2	-23	-10	0	-1	nt	nt	nt	nt
O=C(C[C@@H]1CC[C@H](NC(=O)Cc2ccccn2)[C@@H](CO)O1)NCCc1ccccc1	47*	-11	nt	nt	nt	63*	2	12	8
COC(C[C@@H]1O[C@H]1[C@H](O)COCc1ccccc1)OC	2	-14	nt	nt	nt	nt	nt	nt	nt
CCN1CCN(c2ccc(S(=O)(=O)N3CCCCC3)cc2NC(=O)c2ccc(C)o2)CC1	nt	nt	-1	0	1	nt	nt	nt	nt
O=C(O)c1ccc(NC(=O)c2cccc(N3C(=O)C4C5CCC(C5)C4C3=O)c2)cc1 (stereo not given)	1	-9	1	0	2	nt	nt	nt	nt
Cc1cccc2nc(-c3ccccc3)c(-c3ccc(CN4CCC(c5nc6ccccc6[nH]5)CC4)cc3)nc12	10	15	nt	nt	nt	nt	nt	nt	nt
CN1CCC(Oc2ccccc2Sc2ccc(C(F)(F)F)cc2)CC1	2	2	-7	8	15	nt	nt	nt	nt
O=C(Nc1ccc(Cl)c(S(=O)(=O)N2CCOCC2)c1)c1ccccn1	8	20	-10	0	1	nt	nt	nt	nt
SMILES	TAAR1 ag	TAAR1 antag	OXTR potentiator	V1aR counter	OXTR ag	TAAR1 ag confirm	Ga16 ag counter	TAAR1 desens	Ga16 nonsel ant
COc1ccc(C(=O)NNC(=S)NC(=O)c2ccc(Br)o2)cc1OC	50*	11	0	5	3	21	13*	12	9
CC(=O)NCCNc1nc(NCc2ccccc2)nc2ccsc12	91*	92*	nt	nt	nt	109*	23*	101*	53*
O=C1c2cccc3c(N4CCCCC4)ccc(c23)C(=O)N1c1ccccc1O	130*	65*	-36	41*	43*	24	33*	36	50*
CC(C)(C)OC(=O)N1CCCC(C(=O)Nc2cccc(C(=O)NC3CC3)c2)C1 (stereo not given)	3	-5	nt	nt	nt	nt	nt	nt	nt
Cc1cc(O)ccc1C1(c2ccc(O)cc2C)OC(=O)c2ccccc21	31	14	-8	6	7	nt	nt	nt	nt
CCC(C)(C)NC(=O)C(c1ccc(F)cc1)N(Cc1ccco1)C(=O)c1snc(C(N)=O)c1N (stereo not given)	2	2	-12	2	-3	nt	nt	nt	nt
CCN(Cc1ccccc1)S(=O)(=O)c1ccc(C(=O)N(CCCN(C)C)c2nc3c(F)cccc3s2)cc1	14	21	-11	1	2	nt	nt	nt	nt
O=c1[nH]c(CN(CCc2ccccc2)S(=O)(=O)c2ccc(Cl)cc2)nc2ccccc12	79*	73*	-6	-1	-2	90*	14*	95*	24*
CCc1ccc(OCC(=O)NNC(=S)NC(=O)C2CCCCC2)c(Br)c1	80*	43	-2	2	-1	78*	47*	62*	45*
COc1cc(-c2cc(-c3ccc(N)cc3)[nH]c(=O)c2C#N)cc(OC)c1OC	4	-2	-8	2	1	nt	nt	nt	nt
O=C(C(=O)N1CCc2ccccc2C1)c1cn(CC(=O)N2CCCCC2)c2ccccc12	80*	70*	3	0	-2	102*	2	86*	12
Cc1cc(=O)oc2cc(OCC(=O)OCC(=O)Nc3ccc(C(C)C)cc3)ccc12	0	1	1	0	-1	nt	nt	nt	nt
CCOC(=O)CNC(=S)N(Cc1ccccc1)Cc1cccs1	0	-14	6	-1	-1	nt	nt	nt	nt
